Results reported in ChEMBL document CHEMBL1177712, “Synthesis and characterization of in vitro and in vivo profiles of hydroxybupropion analogues: aids to smoking cessation” (J Med Chem, 2010).
Activity calls are given as the source filed them.

Legend:
Mus musculus [1] = test: Toxicity in sc dosed ICR mouse assessed occurrence of convulsion; type: organism-based; settings: in vivo
[2] = molecular target: Neuronal acetylcholine receptor; alpha4/beta2 (Homo sapiens, UniProt P17787+P43681); test: Agonist activity at alpha4beta2 nicotinic receptor in human SH-EP1 cells assessed as induction of radiolabeled Rb+ influx at 0.005 to 100 uM by liquid scintillation counting; type: functional, cell-based
Method in brief: (§1)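 Cells were labelled with ⁸⁶Rb⁺ for at least 4 h, then exposed for 5 min in efflux buffer (pH 7.4) to test ligand alone at ~5 nM to 100 μM. The lines were TE671/RD (muscle α1β1γδ), SH-SY5Y (α3β4*) and transfected SH-EP1-hα4β2 or -hα4β4. Efflux was Cerenkov-counted. Non-specific efflux was subtracted, and results were normalized to specific efflux from carbamylcholine (1 mM; 3 mM for SH-SY5Y).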

Mus musculus [3] = test: Smoke cessation activity in sc dosed ICR mouse assessed as inhibition of nicotine-induced antinociception administered 15 mins before nicotine challenge measured after 5 mins of nicotine infusion by hotplate assay; type: functional, organism-based
Method in brief: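 Male ICR mice (20–25 g) were pretreated with saline or test drug 15 min before nicotine at 2.5 mg/kg sc. They were tested 5 min later on a 55 °C hot plate (40 s cutoff), and the result was expressed as %MPE. AD₅₀ came from at least four doses, with at least 8 mice per dose.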

Mus musculus [4] = test: Smoke cessation activity in sc dosed ICR mouse assessed as inhibition of nicotine-induced hypothermia administered 15 mins before nicotine challenge measured after 30 mins of nicotine infusion; type: functional, organism-based
Method in brief: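 Male ICR mice (20–25 g) were pretreated with test drug or saline 15 min before nicotine at 2.5 mg/kg sc. Rectal temperature was taken before and 30 min after nicotine, and the change was calculated. Room temperature was 21–24 °C. AD₅₀ came from at least four doses, with at least 8 mice per dose.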

[5] = molecular target: T1, Neuronal acetylcholine receptor; alpha4/beta4 (Homo sapiens, UniProt P30926+P43681); test: Agonist activity at alpha4beta4 nicotinic receptor in human SH-EP1 cells assessed as induction of radiolabeled Rb+ influx at 0.005 to 100 uM by liquid scintillation counting; type: functional, cell-based; method in brief: as §1
Mus musculus [6] = test: Smoke cessation activity in sc dosed ICR mouse assessed as inhibition of nicotine-induced increase in locomotor activity administered 15 mins before nicotine challenge measured after 5 mins of nicotine infusion; type: functional, organism-based
Mus musculus [7] = test: Toxicity in sc dosed ICR mouse assessed occurrence of sedation; type: organism-based; settings: in vivo
Mus musculus [8] = test: Smoke cessation activity in sc dosed ICR mouse assessed as inhibition of nicotine-induced antinociception administered 15 mins before nicotine challenge measured after 5 mins of nicotine infusion by tail-flick assay; type: functional, organism-based
Method in brief: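 Radiant-heat tail-flick latency was read 5 min later (10 s cutoff; baseline 2–4 s) and expressed as %MPE. AD₅₀ came from at least four doses, with at least 8 mice per dose.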

SH-EP1 = test: Selectivity ratio of IC50 for alpha4beta2 nicotinic receptor in human SH-EP1 cells to IC50 for IC50 for human NET; type: cell-based
[9] = molecular target: Acetylcholine receptor; alpha1/beta1/delta/gamma (Homo sapiens, UniProt P02708+P07510+P11230+Q07001); test: Antagonist activity at alpha-1-beta-1-gamma-delta nicotinic receptor in human TE671 cells assessed as inhibition varbamylcholine-induced radiolabeled Rb+ influx at by liquid scintillation counting; type: functional, cell-based, TE-671
Method in brief: (§2)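 ⁸⁶Rb⁺-loaded human cells were given a 5-min efflux with carbamylcholine at EC₈₀–EC₉₀ plus graded test ligand. Non-specific efflux, taken with 100 μM mecamylamine or buffer, was subtracted. IC₅₀ came from a Hill fit of three independent experiments, with SEM given as a multiplication factor.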

[10] = molecular target: T1, Neuronal acetylcholine receptor; alpha4/beta4; test: Antagonist activity at alpha4beta4 nicotinic receptor in human SH-EP1 cells assessed as inhibition varbamylcholine-induced radiolabeled Rb+ influx at by liquid scintillation counting; type: functional, cell-based; method in brief: as §2

T1 sequence (P30926 whole entry, the tested form may be a part): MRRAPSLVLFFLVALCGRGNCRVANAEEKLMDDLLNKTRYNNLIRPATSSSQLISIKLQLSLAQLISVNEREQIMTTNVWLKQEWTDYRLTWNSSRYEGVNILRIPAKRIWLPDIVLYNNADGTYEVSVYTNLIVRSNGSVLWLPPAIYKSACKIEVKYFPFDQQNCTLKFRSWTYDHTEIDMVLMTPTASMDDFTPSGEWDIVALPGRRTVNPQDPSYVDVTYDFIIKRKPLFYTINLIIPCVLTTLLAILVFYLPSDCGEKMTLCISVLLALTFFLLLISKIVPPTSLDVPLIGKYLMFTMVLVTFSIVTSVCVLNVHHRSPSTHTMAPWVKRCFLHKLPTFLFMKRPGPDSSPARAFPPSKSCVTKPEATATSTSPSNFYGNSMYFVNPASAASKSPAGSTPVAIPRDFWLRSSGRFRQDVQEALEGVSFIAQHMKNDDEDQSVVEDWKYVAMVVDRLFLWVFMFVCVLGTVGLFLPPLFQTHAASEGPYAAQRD
T1 sequence (P43681 whole entry, the tested form may be a part): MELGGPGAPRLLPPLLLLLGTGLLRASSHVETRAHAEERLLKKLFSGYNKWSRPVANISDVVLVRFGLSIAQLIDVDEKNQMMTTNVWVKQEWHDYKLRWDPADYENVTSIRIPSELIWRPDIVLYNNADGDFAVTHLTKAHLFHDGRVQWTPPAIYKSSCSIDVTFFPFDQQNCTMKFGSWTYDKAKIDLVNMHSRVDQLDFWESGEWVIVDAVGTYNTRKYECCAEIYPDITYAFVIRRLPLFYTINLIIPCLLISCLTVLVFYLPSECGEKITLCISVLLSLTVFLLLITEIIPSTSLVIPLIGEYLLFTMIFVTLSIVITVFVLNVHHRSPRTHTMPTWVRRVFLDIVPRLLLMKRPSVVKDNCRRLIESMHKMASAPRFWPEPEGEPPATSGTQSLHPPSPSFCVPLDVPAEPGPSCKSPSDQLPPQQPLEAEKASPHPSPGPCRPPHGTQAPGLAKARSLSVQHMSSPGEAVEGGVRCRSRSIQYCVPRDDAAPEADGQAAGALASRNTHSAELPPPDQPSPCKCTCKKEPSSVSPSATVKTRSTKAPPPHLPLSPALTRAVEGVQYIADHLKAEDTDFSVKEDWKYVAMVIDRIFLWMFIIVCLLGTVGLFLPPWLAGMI
Sequence of Acetylcholine receptor; alpha1/beta1/delta/gamma (P02708 whole entry): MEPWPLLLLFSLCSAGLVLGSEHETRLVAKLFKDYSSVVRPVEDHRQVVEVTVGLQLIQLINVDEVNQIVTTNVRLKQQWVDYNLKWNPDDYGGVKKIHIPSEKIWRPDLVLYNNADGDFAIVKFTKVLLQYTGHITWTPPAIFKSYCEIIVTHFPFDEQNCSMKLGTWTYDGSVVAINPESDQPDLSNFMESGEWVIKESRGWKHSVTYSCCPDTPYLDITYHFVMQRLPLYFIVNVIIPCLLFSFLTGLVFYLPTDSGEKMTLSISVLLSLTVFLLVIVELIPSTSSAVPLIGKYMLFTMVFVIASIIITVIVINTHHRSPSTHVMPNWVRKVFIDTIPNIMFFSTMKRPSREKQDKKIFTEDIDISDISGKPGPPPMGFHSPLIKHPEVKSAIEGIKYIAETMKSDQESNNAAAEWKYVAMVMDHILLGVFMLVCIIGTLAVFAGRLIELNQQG
Sequence of Acetylcholine receptor; alpha1/beta1/delta/gamma (P07510 whole entry): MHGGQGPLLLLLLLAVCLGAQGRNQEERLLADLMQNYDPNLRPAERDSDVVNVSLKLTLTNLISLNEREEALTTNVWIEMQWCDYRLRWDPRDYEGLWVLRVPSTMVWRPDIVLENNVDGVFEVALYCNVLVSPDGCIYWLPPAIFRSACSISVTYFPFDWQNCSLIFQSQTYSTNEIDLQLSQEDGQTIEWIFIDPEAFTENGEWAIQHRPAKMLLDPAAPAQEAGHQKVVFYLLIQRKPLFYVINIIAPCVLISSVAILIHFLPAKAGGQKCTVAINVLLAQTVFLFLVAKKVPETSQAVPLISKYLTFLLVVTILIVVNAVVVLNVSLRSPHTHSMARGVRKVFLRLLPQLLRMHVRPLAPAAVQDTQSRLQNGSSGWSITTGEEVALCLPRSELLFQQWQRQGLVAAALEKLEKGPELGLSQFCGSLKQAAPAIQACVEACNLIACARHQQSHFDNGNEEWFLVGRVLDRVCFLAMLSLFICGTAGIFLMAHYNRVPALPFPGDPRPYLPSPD
Sequence of Acetylcholine receptor; alpha1/beta1/delta/gamma (P11230 whole entry): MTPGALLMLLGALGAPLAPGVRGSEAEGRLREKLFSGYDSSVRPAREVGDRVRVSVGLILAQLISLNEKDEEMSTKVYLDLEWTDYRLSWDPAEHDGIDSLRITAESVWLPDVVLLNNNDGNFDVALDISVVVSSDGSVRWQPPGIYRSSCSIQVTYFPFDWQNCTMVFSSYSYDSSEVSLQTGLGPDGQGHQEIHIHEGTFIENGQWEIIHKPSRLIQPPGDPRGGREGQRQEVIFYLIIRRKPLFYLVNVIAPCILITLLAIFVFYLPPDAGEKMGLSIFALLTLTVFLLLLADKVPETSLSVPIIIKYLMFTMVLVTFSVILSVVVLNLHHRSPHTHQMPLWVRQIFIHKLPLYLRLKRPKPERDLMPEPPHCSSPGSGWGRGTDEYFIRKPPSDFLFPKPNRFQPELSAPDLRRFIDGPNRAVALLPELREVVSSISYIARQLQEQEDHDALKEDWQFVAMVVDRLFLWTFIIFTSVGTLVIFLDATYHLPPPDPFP
Sequence of Acetylcholine receptor; alpha1/beta1/delta/gamma (Q07001 whole entry): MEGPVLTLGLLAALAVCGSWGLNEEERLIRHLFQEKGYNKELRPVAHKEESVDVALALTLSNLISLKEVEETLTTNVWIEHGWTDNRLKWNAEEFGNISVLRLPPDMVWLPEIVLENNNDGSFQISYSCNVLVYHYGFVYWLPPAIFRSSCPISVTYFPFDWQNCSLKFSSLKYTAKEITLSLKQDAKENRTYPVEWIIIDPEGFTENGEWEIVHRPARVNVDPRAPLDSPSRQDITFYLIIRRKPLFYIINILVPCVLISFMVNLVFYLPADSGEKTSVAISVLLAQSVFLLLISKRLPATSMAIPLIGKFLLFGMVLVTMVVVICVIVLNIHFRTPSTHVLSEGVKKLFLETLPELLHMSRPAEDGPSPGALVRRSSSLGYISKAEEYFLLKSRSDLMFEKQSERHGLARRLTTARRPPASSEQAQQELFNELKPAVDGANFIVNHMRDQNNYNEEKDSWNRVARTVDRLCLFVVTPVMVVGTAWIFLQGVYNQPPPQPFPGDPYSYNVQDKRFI

SMILES | Activity (Mus musculus [1]) | Activity [2] | IC50 (Mus musculus [3]) | IC50 (Mus musculus [4]) | Activity [5] | IC50 (Mus musculus [6]) | Activity (Mus musculus [7]) | IC50 (Mus musculus [8]) | Ratio IC50 (SH-EP1) | IC50 [9] | IC50 [10]
C[C@@H]1NC(C)(C)CO[C@@]1(O)c1cc(F)cc(F)c1 | Non-toxic | inactive | > 15 mg/kg | > 15 mg/kg | inactive | > 15 mg/kg | Non-toxic | 0.0056 mg/kg | – | – | –
COc1ccc([C@]2(O)OCC(C)(C)N[C@H]2C)cc1 | Non-toxic | inactive | > 15 mg/kg | > 15 mg/kg | inactive | > 15 mg/kg | Non-toxic | 0.019 mg/kg | – | – | –
Cc1cccc([C@]2(O)OCC(C)(C)N[C@H]2C)c1 | Non-toxic | inactive | 7.6 mg/kg | 2.3 mg/kg | inactive | > 15 mg/kg | Non-toxic | 0.054 mg/kg | 5.3 | – | –
C[C@@H]1NC(C)(C)CO[C@@]1(O)c1cccc(Br)c1 | Non-toxic | inactive | 4.3 mg/kg | 1.7 mg/kg | inactive | 2.6 mg/kg | Non-toxic | 0.16 mg/kg | – | – | –
C[C@@H]1NC(C)(C)CO[C@@]1(O)c1ccccc1 | Non-toxic | – | > 15 mg/kg | > 15 mg/kg | – | > 15 mg/kg | Non-toxic | > 15 mg/kg | – | > 100 µM | –
CC1NC(C)(C)COC1(O)c1ccccn1 (racemic) | Non-toxic | inactive | – | – | inactive | – | Non-toxic | – | – | > 100 µM | > 100 µM
COc1cccc([C@]2(O)OCC(C)(C)N[C@H]2C)c1 | Non-toxic | inactive | > 15 mg/kg | > 15 mg/kg | inactive | > 15 mg/kg | Non-toxic | 5.85 mg/kg | 3.3 | – | > 100 µM
CC[C@@H]1NC(C)(C)CO[C@@]1(O)c1cccc(Cl)c1 | Non-toxic | inactive | 3.7 mg/kg | 7 mg/kg | inactive | 10.3 mg/kg | Non-toxic | 0.004 mg/kg | 67 | – | –
C[C@@H]1NC(C)(C)CO[C@@]1(O)c1ccc(F)cc1 | Non-toxic | inactive | > 15 mg/kg | 5.67 mg/kg | inactive | > 15 mg/kg | Non-toxic | 0.013 mg/kg | 3 | – | > 100 µM
Cc1ccc([C@]2(O)OCC(C)(C)N[C@H]2C)cc1 | Non-toxic | inactive | > 15 mg/kg | > 15 mg/kg | inactive | > 15 mg/kg | Non-toxic | 0.004 mg/kg | – | – | –
C[C@@H]1NC(C)(C)CO[C@@]1(O)c1ccc(-c2ccccc2)cc1 | Non-toxic | – | > 15 mg/kg | > 15 mg/kg | – | > 15 mg/kg | Non-toxic | 0.021 mg/kg | – | – | –
